Ba/F3 V617F tox – lowers viability of Ba/F3 cells expressing EpoR and JAK2V617F. 220,000 tested, 1.1% active. AID 1446. inhibition, % at 5.6 µM. ATP luminescence;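 active means inhibition above the campaign mean plus 3 SD over all tested compounds, cut at about 24% in these data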;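 further: cytokine-independent growth of Ba/F3 cells driven by EpoR plus mutant JAK2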
MT stabilizer – stabilizes microtubules in HeLa cells | HeLa tubulin immunostaining HCS, 24 h; share of cells brighter than vehicle mean+2SD | % tubulin-high responders, % at 10 µM | 200,000 tested, 0.83% active | AID 2205;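 active means plate Z-score above 3 for both tubulin-high and condensed-nucleus cell shares, with cell loss under 80%, at 10 µM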;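 further: anti alpha tubulin signal scored within the nucleus-defined area of each cell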
L major viab – reduces viability of Leishmania major promastigotes. resazurin fluorescence viability. inhibition, % at 10 µM. 200,000 tested, 9% active; in the data active means inhibition above about 50%;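 further: promastigotes grown with compound for 44 hours at 28 °C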
BaF3 tox – counter-screen for JAK2V617F inhibitors: parental Ba/F3 viability inhibitors; CellTiter-Glo ATP luminescence; inhibition, % at 5.6 µM; 220,000 tested, 1.1% active; AID 1486;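 active means inhibition above a per-campaign cutoff, the mean inhibition of all tested compounds plus 3 SD, cut at about 27% in these data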
bCat nuc transl – alters nuclear translocation of beta-catenin in HeLa cells. immunofluorescence imaging. nuclear translocation activity, % at 5 µM. 190,000 tested, 0.3% active;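 active means nuclear translocation activity above 50% at 5 µM, with a well cell count of 50 or more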;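 further: per-cell ratio of nuclear to cytoplasmic median beta-catenin stain intensity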
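Signal – beta-catenin immunofluorescence imaging with DAPI · Test system – human HeLa cell line · Dosing – 5 µM primary single dose, 0.1% DMSO, 0.02–20 µM confirmation series · Measure – % activation, nuclear-to-cytoplasmic median beta-catenin signal ratio per cell · Incubation – 24 h compound exposure at 37°C, 5% CO2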
APP transl inh – APP translation inhibition | SH-SY5Y APP 5'UTR-luciferase reporter, luminescence | inhibition, % at 2 µM | 190,000 tested, 0.82% active | AID 1285;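 active means inhibition above a set limit, derived from the sample mean plus 3 SD, cut at about 45% in these data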
Of the large screens only hits and unclear results are named; the others gave an inactive call. The list is not random: actives were taken first. Their share in the collection is about 9.6%.

NC(=O)CC(NC(=O)Cc1ccc(Br)cc1)c1ccc(N2CCC(Cc3ccccc3)CC2)c([N+](=O)[O-])c1 (stereo not drawn)	none (no result: Ba/F3 V617F tox, MT stabilizer, L major viab, BaF3 tox, APP transl inh)
CCC(C)(C)n1nnnc1C(c1ccc(O)c(OC)c1)N1CCc2ccccc2C1 (stereo not drawn)	none
O=C1CN(C(=O)COC(=O)c2oc3ccccc3c2COc2ccccc2)c2ccccc2N1	APP transl inh 45 (no result: bCat nuc transl)
O=C(Cn1c(=O)oc2cc(S(=O)(=O)N3CCCC3)ccc21)N1CCc2ccccc2C1	L major viab 100 (no result: bCat nuc transl)
Cc1ccc(Cn2c(CN3CCOCC3)nc3c2c(=O)n(C)c(=O)n3C)cc1	none
CC1(C)Cc2nc(NC3CCCCC3)c(C#N)cc2CO1	none
Cn1cnc(S(=O)(=O)Nc2cc(C(F)(F)F)ccc2N2CCOCC2)c1	none (no result: MT stabilizer, L major viab, APP transl inh)
CCn1cc(/C=N\NC(=O)C2(C)CC2(Cl)Cl)c(C)n1 (stereo not drawn)	none (no result: bCat nuc transl)
CC(C)n1c(NCCO)nc2ccccc21	none
Nc1nnc(SCc2ccc([N+](=O)[O-])cc2)s1	none
CCCCC(=O)NCc1ccccc1Cl	none
COc1ccc(NC(=S)Nc2ccc3snnc3c2)cc1	L major viab 54
Clc1ccc(SCCN2CCNCC2)cc1	L major viab 100.1
O=c1c2c([nH]c3ccccc13)CCCC2	L major viab 54.9
COc1ccc2c(c1)CCc1c(C(=O)NCCCn3ccnc3)noc1-2	L major viab 100
CC(Cc1ccccc1)NC(=O)c1cc([N+](=O)[O-])ccc1Cl (stereo not drawn)	none (no result: MT stabilizer, L major viab, APP transl inh)
Cc1ccc(SCCN)cc1C	none
COc1cc(CNC(C)(C)C)cc(Br)c1OCc1cccs1	L major viab 86
CCC(C)n1c(SCC(=O)Nc2cc(C)on2)nc2ccccc2c1=O (stereo not drawn)	MT stabilizer 39
COC(=O)[C@H](CCSC)NS(=O)(=O)c1ccccc1Br	none (no result: Ba/F3 V617F tox, MT stabilizer, L major viab, BaF3 tox, APP transl inh)
COC(=O)c1cc(Cl)c(NC(=O)C(C)C)cc1OC	none
Cc1ccc(Sc2ccc(CN3CCCCC3)cc2[N+](=O)[O-])cc1	L major viab 79.2
OC(COc1ccc(C2C=CCC2)cc1)CN1CCCCC1 (stereo not drawn)	L major viab 97
CCn1c(/C=C/c2ccccc2)nc2ccccc21	L major viab 77
Cc1cc(-n2c(C)cc(C(=O)CN3C(=O)NC4(CCCCC4C)C3=O)c2C)no1 (stereo not drawn)	L major viab 79.2 (no result: bCat nuc transl)
O=C(c1ccccc1[N+](=O)[O-])N1CCc2ccccc2C1	none
COC(=O)c1ccccc1NC(=O)Cn1c(-c2nonc2N)nc2ccccc21	Ba/F3 V617F tox 50.0, MT stabilizer 18.5, BaF3 tox 49.6, APP transl inh 95.1
CC(C)N1C(=O)C(Cc2nc3ccccc3c(=O)n2-c2ccccc2)c2ccccc21 (stereo not drawn)	none
Cn1c(NCc2ccco2)nc2c1c(=O)n(Cc1ccc(Cl)cc1)c(=O)n2C	none
CCOC(=O)c1cnc2c(-c3ccccc3OC)c(C)nn2c1C	none
COc1ccccc1NS(=O)(=O)c1ccc(C)c(NC(=O)c2ccc(S(=O)(=O)N3CCCCCC3)cc2)c1	L major viab 96.9
Cc1cc(O)ccc1N=Cc1c(C(F)(F)F)[nH][nH]c1=O	L major viab 51.9
CCCCC(CC)CNC(=O)CC1Nc2c3ccccc3nc(=S)n2C1=O (stereo not drawn)	none
Cc1ccc(-c2nc3ccccc3c(=O)n2NC(=S)N(C)C)cc1	none
COc1ccc(C[C@H]2CN3C(=NC[C@H]3Cc3ccccc3)N2CCNC(=O)c2ccc(C)c(Br)c2)cc1	bCat nuc transl 63 (no result: Ba/F3 V617F tox, MT stabilizer, L major viab, BaF3 tox, APP transl inh)
Cc1ccc(S(=O)(=O)Nc2ccc3nc(C)sc3c2)cc1	Ba/F3 V617F tox 34, BaF3 tox 39
Cc1nc2ccc(NS(=O)(=O)c3ccc4c(c3)OCCO4)cc2s1	Ba/F3 V617F tox 42, BaF3 tox 53
Cc1[nH]c2ccccc2c1/C=N/NC(=O)CNC(=O)c1ccc2c(c1)OCCO2	none (no result: MT stabilizer, L major viab, APP transl inh)
COc1cccc(/C=N/NC(=O)CSCC(=O)Nc2ccccc2)c1O	L major viab 99
COc1ccc(NC(=O)CCCn2c(=O)oc3ccccc32)cc1Cl	L major viab 58
CN1CCN(c2ccc(C(=O)c3ccc(Br)cc3)cc2[N+](=O)[O-])CC1	L major viab 98
Cn1ncc(Cl)c1C(=O)Nc1nc2ccc(Cl)cc2s1	BaF3 tox 36.9
CCOc1ccc(S(=O)(=O)NCCN2CCOCC2)c2ccccc12	L major viab 96
CN1/C(=C\C(=O)C[n+]2ccc3ccccc3c2)C(C)(C)c2ccccc21	Ba/F3 V617F tox 41.2, L major viab 99.9, BaF3 tox 42.0
Cc1cccc(N=Nc2cnc(N)s2)c1	none (no result: MT stabilizer, L major viab, APP transl inh)
COc1ccc(C(c2nnnn2C2CCCCC2)N2CCN(c3ccc(OC)cc3)CC2)cc1 (stereo not drawn)	L major viab 89.1
COc1ccc(C(c2nnnn2Cc2ccccc2)N2CCN(c3nc4ccccc4s3)CC2)cc1OC (stereo not drawn)	L major viab 100
N#C/C(C(=O)N1CCOCC1)=C1/SC=C(c2ccccc2)N1c1ccccc1	none (no result: bCat nuc transl)
CCCn1c(CNc2ccccc2O)nc2ccccc21	L major viab 82
COc1ccc2c(c1)-c1nc(/N=C/c3cccc(OC)c3O)sc1CC2	L major viab 61
COc1ccc(S(=O)(=O)N2CCCC2C(=O)n2nc(C)cc2C)cc1 (stereo not drawn)	none
Nc1nc(SCc2ccc(F)cc2)ns1	none
CCN(CC)CCNC1=NCCn2c1cc1cc(OC)ccc12	L major viab 95.9 (no result: bCat nuc transl)
CCOC(=O)C1=C(N)OC(CCl)=C(C#N)C1c1ccsc1 (stereo not drawn)	L major viab 56.6
C=CCNCCCCOc1c(Cl)cc(C)cc1Br	L major viab 99
CN(CCOCCOc1ccc(Cl)cc1Br)Cc1ccccc1	L major viab 87.2
CSCCC(Nc1ccc(S(=O)(=O)N2CCOCC2)cc1[N+](=O)[O-])C(=O)OCC(=O)NCC(C)C (stereo not drawn)	L major viab 65.1
CCCCNCCOCCOc1ccc(Cl)cc1Br	L major viab 99.6
COc1ccc(-c2nnc(SCC(=O)NNC(=O)Cc3ccccc3)n2C)cc1OC	none
Cc1ccc(-n2c(NN)nc3ccccc3c2=O)c(C)c1	none
CCOCCCNC(=S)N1CCN(Cc2ccco2)CC1	none
COc1ccc(/C=C/C(=O)N[C@H](C(=O)O)C(C)C)cc1	none
c1cc(N2CCCC2)ccc1C(c1nnnn1C1CCCCC1)N1CCOCC1 (stereo not drawn)	L major viab 88.4
COC(=O)C1=C(N)Oc2cc(C)n(Cc3cccnc3)c(=O)c2C1c1ccc(OC)c(OC)c1 (stereo not drawn)	none
O=C(O)CC(C(=O)Nc1ccc(Cl)c(Cl)c1)C1CCCO1 (stereo not drawn)	none
Clc1ccc(SCCCN2CCCCC2)cc1	none (no result: MT stabilizer, L major viab, APP transl inh)
CCOC(=O)c1c(-c2ccc(-c3ccccc3)cc2)csc1NC(=O)CCN1CCOCC1	L major viab 98
CC1Cc2ccccc2N1C(=O)C1CCN(S(=O)(=O)Cc2ccccc2)CC1 (stereo not drawn)	L major viab 54

Screening results as filed in PubChem.
